The text below walks through data of ChEMBL document CHEMBL1144766, “Discovery of quinolinediones exhibiting a heat shock response and angiogenesis inhibition” (J Med Chem, 2008).

The nature of data set [1]: (§1) Cytotoxicity against human NCI60 cells. Particulars: for TGI: read-out: Log TGI (converted). Format: functional.
For data set [2], the target named is Heat shock protein HSP 90-beta (Homo sapiens) (UniProt P08238). Description: Binding affinity to N-terminal ATP binding site of Hsp90 at 100 uM after 30 mins. In short, it runs like this:
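Compounds were made up in DMSO at 35 mM (stock) just before use and added to whole cell lysates at 100 µM final. Lysates were held on ice for 30 min, then incubated with geldanamycin-derivatized agarose beads at 4 °C with rocking for 60 min. Beads were washed, and eluted proteins were run on gels and blotted for Hsp90. Loss of the Hsp90 band indicated competition.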

Another data set deals with NCI60. The data set is described as §1. It counts as functional.
For another data set, the system named is MCF7. Put plainly: Growth inhibition of human MCF7 cells after 48 hrs by sulforhodamine B assay. It counts as functional. The procedure, abridged:
(§2)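 Sulforhodamine B assay. Cells were seeded and incubated 24 h, then exposed to serial compound dilutions for 48 h. Plates were fixed with trichloroacetic acid, stained with SRB and read for optical density. GI50 was calculated from the OD data as the concentration giving 50% reduction in net protein increase. HUVEC were grown in EGM-2.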

Data set [3] relates to HUVEC. Description: Effect on HUVEC growth at 0.001 ug/ml relative to control. Format: functional, Homo sapiens.
Data set [4] relates to HUVEC. Put plainly: Antiangiogenic activity in HUVEC assessed as number of junctions at 1.0 ug/ml after 24 hrs relative to control. It counts as functional, Homo sapiens. In short, it runs like this: (§3)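 HUVEC grown in EGM-2. Matrigel was gelled in wells (15 min room temperature, then 30 min at 37 °C) and seeded with HUVEC at 2 × 10⁵ cells/mL. Compound was added in culture medium. After 24 h, cords and junctions were imaged by inverted microscope and digital camera. Cord length and junction number were measured relative to untreated controls.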

Data set [5] concerns HUVEC. Put plainly: Effect on HUVEC growth at 0.01 ug/ml relative to control. It counts as functional, Homo sapiens.
In data set [6] the test system is HUVEC. Description: Effect on HUVEC growth at 10 ug/ml relative to control. It counts as functional, Homo sapiens.
In data set [7] the test system is HUVEC. Description: Antiangiogenic activity in HUVEC assessed as number of junctions at 0.1 ug/ml after 24 hrs relative to control. Format: functional, Homo sapiens. The procedure, abridged: as §3
Another data set concerns NCI-H460. Put plainly: Growth inhibition of human NCI-H460 cells after 48 hrs by sulforhodamine B assay. Format: functional. The procedure, abridged:
as §2

For data set [8], the system named is HUVEC. Description: Effect on HUVEC growth at 0.1 ug/ml relative to control. Format: functional, Homo sapiens.
In data set [9] the test system is HUVEC. Description: Antiangiogenic activity in HUVEC assessed as number of junctions at 0.01 ug/ml after 24 hrs relative to control. It counts as functional. In short, it runs like this: as §3
In data set [10] the test system is HUVEC. Put plainly: Antiangiogenic activity in HUVEC assessed as cord length at 0.1 ug/ml after 24 hrs relative to control. Format: functional, cell-based. Particulars: Homo sapiens. In short, it runs like this:
as §3

Data set [11] concerns HUVEC. Put plainly: Antiangiogenic activity in HUVEC assessed as number of junctions at 0.001 ug/ml after 24 hrs relative to control. It counts as functional, cell-based. Particulars: Homo sapiens. In short, it runs like this:
as §3

Data set [12] concerns HUVEC. Description: Antiangiogenic activity in HUVEC assessed as cord length at 0.01 ug/ml after 24 hrs relative to control. Format: functional, cell-based. Particulars: Homo sapiens. In short, it runs like this:
as §3

The test system of data set [13] is HUVEC. Description: Effect on HUVEC growth at 1.0 ug/ml relative to control. Format: functional, Homo sapiens.
Data set [14] deals with HUVEC. Put plainly: Antiangiogenic activity in HUVEC assessed as cord length at 0.001 ug/ml after 24 hrs relative to control. It counts as functional, cell-based. Particulars: Homo sapiens. In short, it runs like this: as §3
Data set [15] has as its system HUVEC. Put plainly: Antiangiogenic activity in HUVEC assessed as cord length at 1.0 ug/ml after 24 hrs relative to control. It counts as functional, cell-based. Particulars: Homo sapiens. The procedure, abridged: as §3
The test system of data set [16] is HUVEC. Put plainly: Growth inhibition of HUVEC after 48 hrs by sulforhodamine B assay. It counts as cell-based. Particulars: human. The procedure, abridged:
as §2
A general note: In SRB staining, fixed cells bind dye roughly in proportion to their protein.

For data set [17], the system named is HUVEC. Put plainly: Antiangiogenic activity in HUVEC assessed as cord length at 10 ug/ml after 24 hrs relative to control. Format: functional, Homo sapiens. The procedure, abridged: as §3

Activity calls are given as the source filed them. The rule behind the calls is not given here.

Sequence of Heat shock protein HSP 90-beta (Homo sapiens) (P08238 whole entry): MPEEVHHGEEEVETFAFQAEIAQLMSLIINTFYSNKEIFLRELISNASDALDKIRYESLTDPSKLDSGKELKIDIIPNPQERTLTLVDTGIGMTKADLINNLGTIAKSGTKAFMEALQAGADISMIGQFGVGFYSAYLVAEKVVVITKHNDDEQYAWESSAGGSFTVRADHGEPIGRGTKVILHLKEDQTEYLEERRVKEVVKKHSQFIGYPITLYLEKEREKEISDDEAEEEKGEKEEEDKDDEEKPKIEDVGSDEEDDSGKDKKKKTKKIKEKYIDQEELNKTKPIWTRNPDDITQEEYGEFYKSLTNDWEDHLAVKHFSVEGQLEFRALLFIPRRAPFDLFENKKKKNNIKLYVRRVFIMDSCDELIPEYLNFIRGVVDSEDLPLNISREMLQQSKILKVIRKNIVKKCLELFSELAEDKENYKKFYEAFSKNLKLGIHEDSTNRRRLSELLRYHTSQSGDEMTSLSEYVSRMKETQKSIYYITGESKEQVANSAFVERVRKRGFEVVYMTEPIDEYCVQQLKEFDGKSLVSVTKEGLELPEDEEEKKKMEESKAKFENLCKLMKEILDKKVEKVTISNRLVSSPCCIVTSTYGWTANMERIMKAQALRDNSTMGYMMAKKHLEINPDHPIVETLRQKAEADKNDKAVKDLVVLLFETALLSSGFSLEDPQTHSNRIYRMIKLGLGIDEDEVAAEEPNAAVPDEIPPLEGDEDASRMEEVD

Broadly, the GI50 is the concentration at which growth is held to half of that of the control. Low values mean greater sensitivity of the cells, high ones lower sensitivity of the cells. The LC50 is the concentration that kills 50% of the test population. One may read the TGI as the concentration giving total growth inhibition. As for `Cc1ccc2c(n1)C(=O)C=C(N1CC1)C2=O`, in data set [1], growth was halved (GI50) at 0.513 µM, the LC50 is 7.94 µM and the TGI was 2.04 µM. Further, in data set [2], the result was inactive.

Molecule `COc1cc(CNC2=CC(=O)c3ccc(-c4ccccc4)nc3C2=O)cc(OC)c1OC` gave a GI50 in data set [1] of 57.5 µM. Besides, the result (in the data set with NCI60; in [2]) was inactive.

As to `COc1cc(CNC2=CC(=O)c3nc(-c4ccccc4)ccc3C2=O)cc(OC)c1OC`, in data set [1], growth was halved (GI50) at 2.34 µM, the LC50 was 66.1 µM and the TGI was 15.5 µM. Further, the result in data set [2] was inactive.

Take `COCCCNC1=CC(=O)c2nc(-c3ccccc3)ccc2C1=O`: in data set [1], the GI50 was 3.55 µM, the LC50 was 66.1 µM and the TGI is 19.1 µM. In [2], the result was inactive.

As for `O=C1C(N2CCCC2)=CC(=O)c2nc(-c3ccccc3)ccc21`, the GI50 in data set [1] was 44.7 µM. In addition, the outcome (in the data set on NCI60; in data set [2]) was inactive.

Turning to `COCCCNC1=CC(=O)c2ccc(-c3ccccc3)nc2C1=O`, in [1], growth was halved (GI50) at 5.5 µM, the LC50 was 70.8 µM and the TGI was 28.8 µM. Besides, the outcome in data set [2] was inactive.

Consider `O=C1C(NCc2ccccc2)=CC(=O)c2nc(-c3ccccc3)ccc21`, for which, in data set [1], growth was halved (GI50) at 1.7 µM, the LC50 is 66.1 µM and the concentration for total growth inhibition (TGI) was 15.5 µM. Moreover, in [2], the outcome was inactive.

As for `C=CCNC1=CC(=O)c2nc(-c3ccccc3)ccc2C1=O`, in data set [1], the GI50 is 1.91 µM, the LC50 was 43.7 µM and the TGI was 14.1 µM. Also, in [2], the outcome was inactive.

Turning to `COC1=CC(=O)c2nc(-c3cc(OC)c(OC)c(OC)c3)ccc2C1=O`, the Activity turned out to be 0.24 µg/mL in the data set on MCF7; 106% in the data set on HUVEC [3]; 50% in the data set with HUVEC [4]; 117% in the data set with HUVEC [5]; 23% with HUVEC [6]; 50% with HUVEC [7]. In addition, the Activity in the data set on NCI-H460 was determined as 1.9 µg/mL; in the data set on HUVEC [8] it was 90%; in the data set on HUVEC [13], 2%; in the data set on HUVEC [16], 0.28 µg/mL. Besides, the outcome (in the data set with HUVEC [9] (Homo sapiens); in the data set with HUVEC [10]; in the data set with HUVEC [11]; in data set [2]; in the data set with HUVEC [12]; in the data set with HUVEC [14]) was inactive. Further, the outcome with HUVEC [15] was inactive.

On to `COc1cc(-c2ccc3c(n2)C(=O)C=C(NCc2ccccc2)C3=O)cc(OC)c1OC`, for which the Activity in the data set with MCF7 amounted to 0.52 µg/mL; in the data set with HUVEC [3], 104%; in the data set with HUVEC [5], 92%; in the data set with HUVEC [6] it was 13%; in the data set on NCI-H460 it was 0.65 µg/mL; in the data set on HUVEC [17], 75%. Besides, the Activity in the data set with HUVEC [8] is 64%; with HUVEC [13] it was 64%; with HUVEC [16], 1.9 µg/mL. Also, the result with HUVEC [4] (Homo sapiens), with NCI60, in the data set on HUVEC [7] (Homo sapiens), with HUVEC [9] (Homo sapiens), in the data set with HUVEC [10] and in the data set with HUVEC [11] was inactive. Moreover, the outcome (in [2]; in the data set on HUVEC [12]; in the data set on HUVEC [14]; in the data set on HUVEC [15]) was inactive.

`COc1cc(-c2ccc3c(n2)C(=O)C=C(N2CC2)C3=O)cc(OC)c1OC`: in data set [1], halving of growth (GI50) required 0.589 µM, the median lethal concentration (LC50) was 5.5 µM and the total growth inhibition concentration (TGI) was 1.78 µM. In addition, the outcome in data set [2] was inactive.

Regarding `O=C1C=C(N2CC2)C(=O)c2nc(-c3ccccc3)ccc21`, in [1], the GI50 is 0.0851 µM, the LC50 was 17.8 µM and the TGI is 3.31 µM. In addition, in data set [2], the outcome was inactive.

The molecule `O=C1C=C(NCc2ccccc2)C(=O)c2nc(-c3ccccc3)ccc21` gave a GI50 in [1] of 33.1 µM. In addition, the outcome (in the data set on NCI60; in [2]) was inactive.

For `O=C1C(N2CC2)=CC(=O)c2nc(-c3ccc(-c4ccccc4)cc3)ccc21`, in data set [1], halving of growth (GI50) required 7.94 µM, the LC50 was 64.6 µM and the concentration for total growth inhibition (TGI) is 26.9 µM. The outcome in data set [2] was inactive.

On to `Cc1cc2c(nc1-c1ccccc1)C(=O)C=C(N1CC1)C2=O`, for which the outcome in data set [2] was inactive.

In the case of `COc1cc2c(nc1C)C(=O)C(N1CC1)=CC2=O`, in data set [1], the GI50 is 0.275 µM, the LC50 is 4.37 µM and the TGI was 0.832 µM. The outcome in data set [2] was inactive.

For `O=C1C(N2CC2)=CC(=O)c2nc(-c3ccccc3)ccc21`, in [1], the GI50 was 0.0275 µM, the LC50 is 2.04 µM and the TGI is 0.324 µM. For the same molecule, in [2], the result was inactive.

For `COc1cc2c(nc1-c1ccccc1)C(=O)C(N1CC1)=CC2=O`, in data set [1], the GI50 is 0.525 µM, the 50% lethal concentration (LC50) is 4.9 µM and the TGI is 1.66 µM. The outcome in data set [2] was inactive.

Turning to `COc1cc(-c2ccc3c(n2)C(=O)C(NCc2ccccc2)=CC3=O)cc(OC)c1OC`, the Activity was 0.35 µg/mL in the data set on MCF7; 102% in the data set on HUVEC [3]; 50% with HUVEC [4]; 118% with HUVEC [5]; 14% with HUVEC [6]; 50% in the data set on HUVEC [7]. In addition, the Activity in the data set on NCI-H460 was 0.43 µg/mL; with HUVEC [17], 75%; with HUVEC [8], 91%; with HUVEC [9], 50%; with HUVEC [13], 64%; in the data set with HUVEC [16] it was 1.9 µg/mL. In data set [1], this molecule showed a 50% growth inhibitory concentration (GI50) of 2.69 µM. Moreover, the TGI in data set [1] was 63.1 µM. The outcome (in the data set with NCI60; in the data set on HUVEC [10]; with HUVEC [11]; in data set [2]; in the data set on HUVEC [12]; in the data set with HUVEC [14]) was inactive. Also, the outcome in the data set on HUVEC [15] was inactive.
